Laboratory results reported in ChEMBL document CHEMBL1157420, “2-phenyl-4-piperazinylbenzimidazoles: orally active inhibitors of the gonadotropin releasing hormone (GnRH) receptor” (Bioorg Med Chem, 2008).
Active and inactive are the calls of the source. No cut-off for these calls is given here.

Assays:
[1] = target: T1, Gonadotropin-releasing hormone receptor (Rattus norvegicus, UniProt P30969); experiment: Displacement of [125I]-(D-Trp6)LHRH from rat recombinant GnRH receptor
T1 sequence (P30969 whole entry): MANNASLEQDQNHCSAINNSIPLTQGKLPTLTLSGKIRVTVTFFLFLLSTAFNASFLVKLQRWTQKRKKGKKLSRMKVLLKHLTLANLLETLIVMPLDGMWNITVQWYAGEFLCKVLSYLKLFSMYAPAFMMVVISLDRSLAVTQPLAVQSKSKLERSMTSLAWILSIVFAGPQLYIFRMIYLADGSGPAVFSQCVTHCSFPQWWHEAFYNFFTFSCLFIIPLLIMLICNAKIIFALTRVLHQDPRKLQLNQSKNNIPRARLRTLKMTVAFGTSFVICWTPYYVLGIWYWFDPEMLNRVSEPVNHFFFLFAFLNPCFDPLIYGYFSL
Method in brief: (§1)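 Membranes from recombinant cells expressing human or rat GnRH receptor, made in 25 mM Tris-Cl pH 7.4 with 0.1% sodium azide and 0.1% BSA. 50 μg protein incubated with about 50,000 cpm 125I-(D-Trp6)-LHRH for 2 h at 4 °C, with increasing unlabeled competitor. Filtered on BSA-presoaked glass-fiber filters, washed twice, counted by gamma counter. Percent inhibition and IC50 derived.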

[2] = target: T2, Gonadotropin-releasing hormone receptor (Homo sapiens, UniProt P30968); experiment: Antagonist activity at human recombinant GnRH receptor assessed as reduction in (D-Trp6)LHRH-induced myo-(1,2)-[3H]inositol production; format: functional
T2 sequence (P30968 whole entry): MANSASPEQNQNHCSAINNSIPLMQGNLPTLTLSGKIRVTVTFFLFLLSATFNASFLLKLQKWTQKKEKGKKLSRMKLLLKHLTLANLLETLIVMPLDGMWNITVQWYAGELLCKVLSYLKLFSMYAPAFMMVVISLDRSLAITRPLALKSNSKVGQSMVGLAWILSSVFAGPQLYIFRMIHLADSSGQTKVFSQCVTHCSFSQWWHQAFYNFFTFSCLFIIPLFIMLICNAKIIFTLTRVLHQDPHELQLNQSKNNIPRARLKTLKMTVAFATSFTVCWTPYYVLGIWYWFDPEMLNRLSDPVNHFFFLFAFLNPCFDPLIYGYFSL
Method in brief: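 Recombinant cells expressing human GnRH receptor, pre-labeled with myo-(1,2)-3H-inositol, incubated 1 h in medium with lithium chloride and D-Trp6-LHRH, with or without antagonist. Cells then lysed and labeled inositol phosphates separated from inositol by […] and counted. Run in triplicate, repeated in three independent experiments; IC50 derived.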

[3] = AUC (0 to infinity) in rat at 1.0 mg/kg, iv; format: ADME, organism-based; set-up: time infinity, dose 1 mg/kg, route intravenous; settings: plasma
[4] = Half life in rat plasma at 1.0 mg/kg, iv; format: ADME, organism-based; set-up: dose 1 mg/kg, route intravenous
[5] = target: T2, Gonadotropin-releasing hormone receptor; experiment: Displacement of [125I]-(D-Trp6)LHRH from human recombinant GnRH receptor; method in brief: as §1
[6] = Tmax in rat at 20 mg/kg, po; format: ADME, organism-based; set-up: dose 20 mg/kg, route oral; settings: in vivo
Rattus norvegicus = experiment: Activity in orchidectomized castrated Sprague-Dawley rat assessed as reduction in LH level at 30 mg/kg, po after 24 hrs; format: functional, organism-based; set-up: dose 30 mg/kg; settings: in the assay text read “after 1 to 6 hrs” for “after 24 hrs”
Method in brief: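 Male Sprague–Dawley rats ten days post-castration, jugular-catheterized; basal blood drawn, then vehicle (2% Tween 80/0.04 N HCl) or antagonist given orally. Blood sampled at regular intervals, plasma LH measured by ELISA. Figure legend gives PEG 400 as vehicle, nine animals per group, t = 0 levels set to 100.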

[7] = Volume of distribution at steady state in rat at 1.0 mg/kg, iv; format: ADME, organism-based; set-up: dose 1 mg/kg, route intravenous; settings: in vivo, read-out: Vdss
[8] = Cmax in rat at 20 mg/kg, po; format: ADME, organism-based; set-up: dose 20 mg/kg, route oral; settings: in vivo
[9] = AUC (0 to infinity) in rat at 20 mg/kg, po; format: ADME, organism-based; set-up: time infinity, dose 20 mg/kg, route oral; settings: plasma
[10] = Half life in rat plasma at 20 mg/kg, po; format: ADME, organism-based; set-up: dose 20 mg/kg, route oral
[11] = target: 5-hydroxytryptamine receptor 2A (Homo sapiens, UniProt P28223); experiment: Binding affinity to 5HT2A receptor
[12] = Bioavailability in rat at 20 mg/kg, po; format: ADME, organism-based; settings: in vivo
[13] = Plasma clearance in rat at 1.0 mg/kg, iv; format: ADME, organism-based; set-up: dose 1 mg/kg, route intravenous
[14] = target: T1, Gonadotropin-releasing hormone receptor; experiment: Antagonist activity at […] GnRH receptor in CO2 asphyxiated rat primary pituitary cells assessed as reduction in (D-Trp6)LHRH-induced LH release; format: functional, cell-based, Pituitary gland cell
Method in brief: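 Anterior pituitaries from adult rats were minced, dissociated and plated at 30,000 cells/well in DMEM with 25 mM Hepes and 10% FBS, then cultured 72 h at 37 °C, 5% CO2. After washing, cells were treated 3 h in 0.1% BSA medium with an antagonist dose response plus an ED50 concentration of D-Trp6-LHRH. LH in medium measured by RIA; cell toxicity checked by CellTiter-Glo.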

Chain of 5-hydroxytryptamine receptor 2A (P28223 whole entry): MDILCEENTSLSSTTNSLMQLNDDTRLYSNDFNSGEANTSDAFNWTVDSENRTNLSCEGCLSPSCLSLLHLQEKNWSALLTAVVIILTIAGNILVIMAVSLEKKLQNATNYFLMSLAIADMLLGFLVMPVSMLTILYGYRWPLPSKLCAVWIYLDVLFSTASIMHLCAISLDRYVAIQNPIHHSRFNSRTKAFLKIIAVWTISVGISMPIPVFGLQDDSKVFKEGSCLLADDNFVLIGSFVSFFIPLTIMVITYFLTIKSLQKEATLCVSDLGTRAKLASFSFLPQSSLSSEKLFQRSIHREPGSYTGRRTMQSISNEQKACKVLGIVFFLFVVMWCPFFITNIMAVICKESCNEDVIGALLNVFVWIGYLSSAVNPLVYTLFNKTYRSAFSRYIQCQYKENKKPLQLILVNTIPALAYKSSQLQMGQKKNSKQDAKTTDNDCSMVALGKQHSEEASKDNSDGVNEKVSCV

Question: What does the source list for `CCn1cc(CN2CCN(c3cccc4[nH]c(-c5ccc(C(C)(C)C)cc5)nc34)CC2)c(=O)[nH]c1=O`?
Answer: IC50 [1]: 32 nM; IC50 [2]: 4 nM; AUC(0-inf) [3]: 190 ng·h/mL; half-life [4]: 1.1 h; IC50 [5]: 11 nM; Tmax [6]: 0.67 h; Activity (Rattus norvegicus): Active; Vd [7]: 4.8 L/kg; Cmax [8]: 480 ng/mL; AUC(0-inf) [9]: 2720 ng·h/mL; half-life [10]: 3.1 h; Ki [11]: 230 nM; bioavailability [12]: 74%; clearance [13]: 95 mL/min/kg; IC50 [14]: 59 nM
